Read-outs that look alike come from different tables or passages of the source.
Tested on: P. carinii
Experiment: ATP bioassay, anti-Pneumocystis activity
Format: cell-based, Pneumocystis carinii
Conditions: for IC50: Pneumocystis carinii
Method in brief: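 Rat-lung P. carinii (male CD rats, methylprednisolone-immunosuppressed), cryopreserved, thawed, held at 5 × 10^7 nuclei/ml in RPMI-1640 + 20% calf serum, 37 °C, 5% CO2. Screen at 100 µg/ml; titrated if ATP fell ≥50%. Luciferin-luciferase ATP at 6, 24, 48, 72 h. Triplicate wells, 3 assays, 2 batches. Ampicillin 10 µg/ml and pentamidine 1 µg/ml controls. IC50: linear regression, % ATP decrease vs log concentration.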

[1] = 72 h, read-out: IC50 (µg/ml) ± SD for P. carinii

| IC50 [1] | IC50 (read-out: Activity ranking) | IC50 (72 h) | SMILES | Activity ranking (ranking based on IC50 in µg/ml) |
| --- | --- | --- | --- | --- |
| 1.8 ± 0.76 µg/mL | 1 to 9.99 µg/mL | – | COc1cc(C(=N)N)ccc1OCCN(CCOc1ccc(C(=N)N)cc1OC)S(=O)(=O)c1ccccc1.Cl.Cl [compound 12, N,N-Bis[2(4-amidino-2-methoxyphenoxy)ethyl]benzenesulfonamide dihydrochloride] | – |
| 3.13 ± 0.99 µg/mL | 1 to 9.99 µg/mL | – | COc1cc(C(=N)N)cc(OC)c1OCCN(CCOc1c(OC)cc(C(=N)N)cc1OC)S(=O)(=O)c1ccccc1.Cl.Cl [compound 13, N,N-Bis[2(4-amidino-2,6-dimethoxyphenoxy)ethyl]-benzenesulfonamide] | – |
| 2.59 ± 0.83 µg/mL | 1 to 9.99 µg/mL | – | COc1cc(C(=N)N)ccc1OCCN(CCOc1ccc(C(=N)N)cc1OC)S(=O)(=O)c1ccc(NC(C)=O)cc1.Cl.Cl [compound 15, N,N-Bis[2(4-amidino-2-methoxyphenoxy)ethyl]-4-acetamidobenzenesulfonamide] | – |
| 3.24 ± 0.88 µg/mL | 1 to 9.99 µg/mL | – | COc1cc(C(=N)N)cc(OC)c1OCCN(CCOc1c(OC)cc(C(=N)N)cc1OC)S(=O)(=O)c1ccc(N)cc1.Cl.Cl [compound 16] | – |
| 1.53 ± 0.9 µg/mL | 1 to 9.99 µg/mL | – | Cl.Cl.N=C(N)c1ccc(C(=O)NCCCNC(=O)c2ccc(C(=N)N)cc2)cc1 [compound 17, N,N’-Propane-1,3-diylbis(4-amidinobenzamide) dihydrochloride] | – |
| 1.85 ± 0.01 µg/mL | 1 to 9.99 µg/mL | – | Cl.Cl.N=C(N)c1ccc(C(=O)NCCCCNC(=O)c2ccc(C(=N)N)cc2)cc1 [compound 18, N,N’-Butane-1,4-diylbis(4-amidinobenzamide) dihydrochloride] | – |
| 7.4 ± 0.22 µg/mL | 1 to 9.99 µg/mL | – | Cl.Cl.N=C(N)c1ccc(C(=O)NCCCCCNC(=O)c2ccc(C(=N)N)cc2)cc1 [compound 19, N,N’-Pentane-1,5-diylbis(4-amidinobenzamide) dihydrochloride] | – |
| 4.9 ± 1.2 µg/mL | 1 to 9.99 µg/mL | – | Cl.Cl.N=C(N)c1ccc(C(=O)NCCCCCCNC(=O)c2ccc(C(=N)N)cc2)cc1 [compound 20, N,N’-Hexane-1,6-diylbis(4-amidinobenzamide) dihydrochloride] | – |
| 0.3 µg/mL | – | 500 nM | N=C(N)c1ccc(OCCCCCOc2ccc(C(=N)N)cc2)cc1 [pentamidine, reference compound] | – |

Second part, the compound before the results:

| SMILES | IC50 [1] | IC50 (read-out: Activity ranking) | IC50 (72 h) | Activity ranking (ranking based on IC50 in µg/ml) |
| --- | --- | --- | --- | --- |
| CN(CCOc1ccc(C(=N)N)cc1)CCOc1ccc(C(=N)N)cc1.Cl.Cl [compound 1, 1,5-Bis(4-amidinophenoxy)-N-methyl-3-azapentane trihydrochloride] | 0.82 ± 0.44 µg/mL | 0.1 to 0.99 µg/mL | – | – |
| COc1cc(C(=N)N)ccc1OCCN(C)CCOc1ccc(C(=N)N)cc1OC.Cl.Cl [compound 2, 1,5-Bis(4-amidino-2-methoxyphenoxy)-N-methyl-3-azapentane] | 2.1 ± 1.24 µg/mL | 1 to 9.99 µg/mL | – | – |
| COc1cc(C(=N)N)cc(OC)c1OCCN(C)CCOc1c(OC)cc(C(=N)N)cc1OC.Cl.Cl [compound 3, 1,5-Bis(4-amidino-2,6-dimethoxyphenoxy)-N-methyl-3-azapentane trihydrochloride] | 45.2 ± 16.9 µg/mL | 10 to 49.9 µg/mL | – | – |
| CN(CCCCCN(C)c1ccc(C(=N)N)cc1)c1ccc(C(=N)N)cc1.Cl.Cl [compound 4] | 1.02 ± 0.51 µg/mL | 1 to 9.99 µg/mL | – | – |
| Cl.Cl.N=C(N)c1ccc(NCCOCCNc2ccc(C(=N)N)cc2)cc1 [compound 5] | 0.47 ± 0.09 µg/mL | 0.1 to 0.99 µg/mL | – | – |
| Cl.Cl.N=C(N)c1ccc(OCCOCCOc2ccc(C(=N)N)cc2)cc1 [compound 6] | 0.96 ± 0.32 µg/mL | 0.1 to 0.99 µg/mL | – | – |
| COc1cc(C(=N)N)ccc1OCCOCCOc1ccc(C(=N)N)cc1OC.Cl.Cl [compound 7, 1,5-Bis(4-amidino-2-methoxyphenoxy)-3-oxapentane dihydrochloride] | 2 ± 1.65 µg/mL | 1 to 9.99 µg/mL | – | – |
| COc1cc(C(=N)N)cc(OC)c1OCCOCCOc1c(OC)cc(C(=N)N)cc1OC.Cl.Cl [compound 8, 1,5-Bis(4-amidino-2,6-dimethoxyphenoxy)-3-oxapentane dihydrochloride] | 7.66 ± 1.67 µg/mL | 1 to 9.99 µg/mL | – | – |
| COc1cc(C(=N)N)cc(OC)c1OCCCCCOc1c(OC)cc(C(=N)N)cc1OC.Cl.Cl [compound 9, 1,5-Bis(4-amidino-2,6-dimethoxyphenoxy)pentane dihydrochloride] | 1.68 ± 0.37 µg/mL | 1 to 9.99 µg/mL | – | – |
| Cl.Cl.N=C(N)c1ccc(OCCSCCOc2ccc(C(=N)N)cc2)cc1 [compound 10, 1,5-Bis(4-amidinophenoxy)-3-thiapentane dihydrochloride] | 0.52 ± 0.04 µg/mL | 0.1 to 0.99 µg/mL | – | – |
| Cl.Cl.N=C(N)c1ccc(OCCN(CCOc2ccc(C(=N)N)cc2)S(=O)(=O)c2ccccc2)cc1 [compound 11, N,N-Bis[2(4-amidinophenoxy)ethyl]benzenesulfonamide dihydrochloride] | 0.81 ± 0.12 µg/mL | 0.1 to 0.99 µg/mL | – | marked |

Reference: publication PMC3273716 (European Journal of Medicinal Chemistry, 2011)
